From PubChem BioAssay
Rows were chosen to be rich in hits. Some 2.2% of all compounds tested hit in one or more screens of this group.
MCL1-BIM inh – disrupts human MCL1 binding to BIM-BH3 peptide. GST-MCL1 / FITC-Bim-BH3 fluorescence polarization. 320,000 tested, 0.68% active. inhibition, % at 10.9 µM. AID 2057;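 active means inhibition above the mean inhibition of all tested compounds plus 3 SD, set per campaign, cut at about 40% in these data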;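 further: 0% = DMSO wells and 100% = unlabeled Bim-BH3 peptide control; higher means more loss of mP so more displacement of Bim peptide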
Target sequence (Q07820 whole entry, looked up): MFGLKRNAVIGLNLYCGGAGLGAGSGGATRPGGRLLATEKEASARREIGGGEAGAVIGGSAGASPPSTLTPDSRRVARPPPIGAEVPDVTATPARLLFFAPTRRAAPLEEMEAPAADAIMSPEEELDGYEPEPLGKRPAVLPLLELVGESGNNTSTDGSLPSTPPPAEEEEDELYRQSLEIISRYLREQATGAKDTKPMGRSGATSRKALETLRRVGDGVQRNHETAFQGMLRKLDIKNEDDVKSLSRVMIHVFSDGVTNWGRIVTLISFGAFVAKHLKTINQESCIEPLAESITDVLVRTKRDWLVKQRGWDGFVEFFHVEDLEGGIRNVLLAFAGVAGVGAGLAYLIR
Bim-Mcl-1 – disrupts Bim peptide binding to human Mcl-1 | Bead-based flow cytometry, Bim peptide-Mcl-1 binding | inhibition, % at 10 µM | 190,000 tested, 0.1% active | AID 1009; in the data active means inhibition above about 40%;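 further: 0% = no compound tracer wells and 100% = peptide blocker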
RBBP9 inh – inhibitors of human serine hydrolase RBBP9. recombinant RBBP9, FP-Rh probe fluorescence polarization. inhibition, % at 7.94 µM. 220,000 tested, 0.2% active. AID 1515;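 active means inhibition above the campaign mean of all tested compounds plus 3 SD, cut at about 14% in these data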;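 further: plate controls were DMSO wells with RBBP9 for no effect and wells lacking RBBP9 protein for full effect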
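Assay system: recombinant human RBBP9; Reagent: Serine-hydrolase probe FP-Rh, 375 nM pre-mixing; Doses: 7.94 µM single dose, 0.794% DMSO; Incubation: 30 min then 45 min, 25 °C; Detection: fluorescence polarization (mP), excitation 525 nm, emission 598 nm; Evaluation: percent inhibition from mP, scaled between DMSO and no-protein wells.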
EBV gp42 block – blocks Epstein-Barr virus glycoprotein 42 binding; Q1HVG2; Fluorescence polarization binding assay, mP read-out; inhibition, % (tested at 21.74 µM); AID 1085; 220,000 tested, 0.42% active; in the data active means inhibition above about 50%
Target sequence (Q1HVG2 whole entry, looked up): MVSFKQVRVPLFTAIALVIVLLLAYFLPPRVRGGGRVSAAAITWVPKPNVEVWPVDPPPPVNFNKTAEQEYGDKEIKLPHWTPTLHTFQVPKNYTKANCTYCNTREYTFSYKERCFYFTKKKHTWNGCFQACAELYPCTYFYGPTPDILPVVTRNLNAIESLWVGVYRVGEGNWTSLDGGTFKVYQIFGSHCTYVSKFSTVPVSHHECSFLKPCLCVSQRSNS
Mcl1-Noxa inh – disrupts binding of human Mcl-1 to Noxa peptide | inhibition, % at 21.7 µM | Q07820 | 220,000 tested, 1.5% active | AID 1022 | TR-FRET Mcl-1/Noxa peptide binding, 2 h;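 active means compounds that cut the protein-peptide binding signal by more than 50% relative to plate controls in a single-dose test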;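 further: His-tagged Mcl-1 with rhodamine Noxa BH3 peptide and terbium anti-His antibody; 0% = Mcl-1 plus Noxa peptide wells and 100% = peptide-only wells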
Mcl1 Bid PPI – Mcl-1/Bid interaction inhibition; TR-FRET Mcl-1/Bid-Dy647 peptide binding, 1536-well; inhibition, % at 21.7 µM; 220,000 tested, 0.97% active;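 active means compounds that cut the binding signal by more than half at the single screening dose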;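 further: His-tagged Mcl-1 with europium anti-His antibody binding Bid BH3 peptide; 0% = Mcl-1 plus peptide wells and 100% = peptide-only wells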
* hit, by the source's call; / = no result given; + = active, no number.

SMILES | MCL1-BIM inh | Bim-Mcl-1 | RBBP9 inh | EBV gp42 block | Mcl1-Noxa inh | Mcl1 Bid PPI
COc1ccccc1NC(=O)CSc1nc2ccccc2cc1Cc1ccccc1 | -7 | -4 | -5 | -13 | -22 | 73*
COc1cc(/C=C(\C#N)C(=O)c2ccc(O)c(O)c2)cc(I)c1O | -111 | / | / | / | / | /
Cc1sc2cc3c(c(C(=O)c4ccccc4)[n+]2c1C)-c1cccc2cccc-3c12 | 4 | 1 | -4 | 10 | 23 | -25
Cc1ccc(-c2cc(C(=O)N3CC(C)CC(C)C3)c3ccccc3n2)o1 (configuration not stated) | 24 | / | / | / | / | /
O=C(NCCN1CCOCC1)c1cccc(S(=O)(=O)NCc2ccccc2)c1 | 5 | / | / | / | / | /
Cc1ccc(C)c(N2CCN(C(=O)c3cc4ccccn4n3)CC2)c1 | 44* | -4 | -6 | 11 | -2 | -9
O=C(COc1ccccc1)NC(=S)Nc1ccc2c(c1)Cc1ccccc1-2 | 16 | 13 | -1 | 9 | 52* | -34
CC(=O)Nc1ccc(Nc2c([N+](=O)[O-])c(=O)n(-c3ccccc3)c3ccccc23)cc1 | 6 | 0 | -8 | 6 | 29 | -37
Cc1[nH]n2c(=O)c3c(nc2c1-c1ccccc1)CCCC3 | 2 | -3 | -7 | -1 | 19 | -10
Cc1cc(NS(=O)(=O)c2ccc(Nc3nc(-c4ccc(C)c(C)c4)cs3)cc2)no1 | -3 | -1 | -4 | 11 | 39 | 9
Cn1c(SCC(=O)Nc2ccccc2Br)nnc1-c1cnccn1 | -6 | / | / | / | / | /
COc1ccccc1N(CC(O)CN1CCC(C)CC1)S(=O)(=O)c1ccccc1 (configuration not stated) | -2 | / | / | / | / | /
Nc1nc(N)nc(-c2cc(O)ccc2O)n1 | 18 | / | / | / | / | /
O=C(Nc1cnn(C23CC4CC(CC(C4)C2)C3)c1)c1cnn2c(C(F)(F)F)cc(-c3ccco3)nc12 | -2 | 0 | -10 | 29 | 31 | 79*
CCN(CC)S(=O)(=O)c1cc(NC(=O)Cn2ncc(Cl)c(Cl)c2=O)ccc1C | 10 | / | -8 | 7 | 78* | -5
Cc1ccc(S(=O)(=O)N(C)C)cc1NC(=O)CSc1nnnn1-c1ccc(O)cc1 | 2 | / | -7 | -7 | 8 | -7
COc1ccc2nc(N3C(=O)CNC3=S)sc2c1 | -3 | / | 1 | -13 | -62 | -24
COC(=O)COc1ccccc1C(N)=O | 6 | 0 | -6 | -25 | 7 | -6
N#C/C(=C\c1cc2ccccc2nc1N1CCOCC1)C(=O)Nc1ccc(N2CCOCC2)cc1 | -3 | -8 | -1 | 9 | 12 | -24
Cc1cc(Nc2ccc(O)cc2)ccc1N | 41* | / | / | / | / | /
Cc1ccc(S(=O)(=O)Nc2cc3c4c(c2)CCN4C(=O)CC3)cc1 | 5 | / | / | / | / | /
Cc1ccc2c(c1)/C(=N/O)CCS2 | 7 | 0 | 2 | 0 | 21 | -43
Cc1ccc(O)c(N=CC2=C(O)c3ccccc3C2=O)c1 | 43* | -1 | -14 | 21 | 63* | -39
O=S(=O)(Nc1c(S(=O)(=O)c2ccccc2)c2nc3ccccc3nc2n1C1CCCCC1)c1ccccc1 | 3 | -5 | -10 | 33 | 55* | 57*
COc1cc(/C=N/Nc2ccc(Cl)nn2)cc(OC)c1O | 12 | / | / | / | / | /
SMILES | MCL1-BIM inh | Bim-Mcl-1 | RBBP9 inh | EBV gp42 block | Mcl1-Noxa inh | Mcl1 Bid PPI
CC(=O)c1ccc(NC(=O)Nc2ccncc2)cc1 | 2 | 1 | -2 | -1 | 15 | -34
COc1ccc(-c2csc(NC(=S)NC(=O)/C=C/c3ccco3)n2)cc1OC | -24 | -6 | 3 | 2 | 52* | 70*
CS(=O)(=O)c1ccc(C(=O)Nc2ccc(N3CCCC3)cc2)c(Cl)c1 | 2 | -1 | -7 | -11 | 67* | -32
NC1=NC(=O)C(CC(=O)NCc2ccccc2)S1 (configuration not stated) | 5 | 0 | -9 | -10 | 6 | -5
Cc1cccn2c(=O)c(C=O)c(Cl)nc12 | 24 | / | 7 | 2 | -7 | 51*
CC1CCc2c(sc3ncn(CC(=O)N=Nc4c(O)[nH]c5ccccc45)c(=O)c23)C1 (configuration not stated) | 7 | / | -1 | -3 | 20 | 68*
Cc1ccc(NC(=O)c2cc(S(=O)(=O)NCCC3=CCCCC3)ccc2F)cc1F | 8 | 68* | -2 | -3 | 10 | -4
CCCCn1c(N)c(N(CCOC)C(=O)c2ccc3c(c2)OCCO3)c(=O)[nH]c1=O | -1 | / | / | / | / | /
O=[N+]([O-])c1cc(Cc2ccccc2)cc(C=Nc2ccc(N3CCOCC3)cc2)c1O | 27 | 2 | -1 | 1 | 28 | -17
COc1cccc2c1C(=O)c1c(O)c3c(c(O)c1C2=O)C[C@@](O)(C(C)=O)C[C@@H]3O[C@H]1C[C@H](N)[C@H](O)[C@H](C)O1 | / | 3 | 27* | + | -3 | -6
Cc1ccc(C(=O)NN2CC(O)=C(c3nc(-c4cccc([N+](=O)[O-])c4)cs3)C2=N)cc1 | 10 | 4 | 1 | -8 | 56* | 5
S=C(Nc1ccc2nc(-c3ccccn3)c(-c3ccccn3)nc2c1)N1CCCCC1 | / | 0 | -5 | 55* | 9 | -31
Oc1cc2ccccc2cc1-c1n[nH]c(=S)o1 | 1 | 10 | 7 | 5 | 50 | 57*
O=C(CCSCCC(=O)NCc1ccco1)NCc1ccco1 | 21 | -4 | -4 | 10 | 54* | -12
Cc1cccc(C(C)C)c1NC(=O)C(C)OC(=O)Cc1n[nH]c(=O)c2ccccc12 (configuration not stated) | 0 | / | / | / | / | /
O=[N+]([O-])c1cc(-n2cccc2)ccc1N1CCOCC1 | -1 | 0 | 3 | -12 | -3 | -35
N#CC(C(=O)Nc1ccc(Cl)c(Cl)c1)=C1Nc2ccccc2N1 | 1 | -3 | 7 | 12 | 73* | 53*
CC(C)Oc1ccc(C(=O)N/N=C/c2ccc(-c3ccc(S(=O)(=O)Nc4ncccn4)cc3)o2)cc1 | 13 | -1 | -7 | -13 | 67* | -34
CC1C(=O)Nc2ccccc2N1C(=O)c1ccc(F)cc1 (configuration not stated) | 8 | / | / | / | / | /
CCC12OC(=N)C(C#N)(C1C)C(C#N)(C#N)C(c1ccccc1)O2 (configuration not stated) | 25 | -1 | -6 | 9 | 19 | -13
Nc1nc(CSc2nc3ccccc3s2)nc(Nc2ccccc2)n1 | 4 | -5 | -8 | 10 | 73* | 14
Cc1ccccc1Nc1nnc(SCC(=O)NC(=O)NCc2ccco2)s1 | 10 | -3 | -7 | 1 | 56* | -59
Nc1nc(SCn2nnc3ccccc3c2=O)n[nH]1 | 8 | -1 | 0 | -21 | 10 | -24
CCOc1ccc(NC(=O)C(c2ccccn2)N(C(=O)CCl)c2ccc(OCC)cc2)cc1 (configuration not stated) | 6 | -4 | -2 | -20 | 4 | -20
Cc1ccc(-c2nnn(CC(=O)N(CCCO)C(C(=O)NC3CCCC3)c3ccc(F)cc3)n2)o1 (configuration not stated) | 0 | / | / | / | / | /
CC1=Nc2ccc(C)cc2/C1=C/c1c(N)n2c(S(=O)(=O)C(C)C)nsc2nc1=O | / | -2 | -7 | 8 | 81* | 17
CCOc1ccc(-c2nnc(-c3ccccc3)n2-c2ccccc2)cc1 | 2 | 3 | -6 | 16 | -122 | 61*
COc1ccccc1NS(=O)(=O)c1cc(NC(=O)c2[nH]c(C)c(C(C)=O)c2C)ccc1N1CCOCC1 | 33 | / | -31 | 14 | 1 | -29
O=C(CCN1C(=O)/C(=C/c2cccc(Br)c2)SC1=S)NNC(=O)c1cccnc1 | 5 | 7 | -8 | -7 | 46 | 67*
Cc1nc2cc(NC(=O)c3ccc(S(=O)(=O)N(C)c4ccccc4)cc3)ccc2o1 | -13 | / | / | / | / | /
